Experimental data collected from several papers.
Each line is one published result; the experiments were not run side by side.
Target: Phosphatidylinositol 3-kinase C2 domain-containing subunit gamma (PIK3C2G, Homo sapiens, UniProt O75747)

| SMILES | observed | action | technique | concentration | quantity | result |
| --- | --- | --- | --- | --- | --- | --- |
| CO[C@H]1CC[C@H](CNc2ccc(S(=O)(=O)NC(=O)c3ccc(N4CCN(CC5=C(c6ccc(Cl)cc6)CC(C)(C)CC5)CC4)cc3Oc3cnc4[nH]ccc4c3)cc2[N+](=O)[O-])CC1 | cell-free assay |  | competition with immobilised ligand | 1 µM | remaining binding | 72% |
| Cc1cc(NC(=O)c2cccc3cc(-c4cccc5[nH]nc(N)c45)ccc23)ccc1F | enzyme activity | inhibitor |  | 0.1 µM | activity vs control | 103% |
| Cc1ccc(NC(=O)c2ccc(C)c(C(F)(F)F)c2)cc1C#Cc1nn(C2CCC(O)CC2)c2ncnc(N)c12 (stereo not shown) | cell-free assay |  |  | 10 µM | remaining signal | 98% |
| O=C(CSc1nc2nccnc2c(=O)n1CCc1ccccc1)Nc1nccs1 | enzyme activity | inhibitor |  | 10 µM | inhibition | 76% |
| C=CC(=O)Nc1cc(Nc2nccc(Nc3cc(Cl)c(F)cc3C(C)(C)O)n2)c(OC)cc1N1CC[C@@H](N(C)C)C1 | enzyme activity | inhibitor |  | 1 µM | inhibition | -3% |
| Cc1cnc(NC2CCOCC2)nc1-n1cnc(C(=O)NC(CN)c2cc(F)cc(Cl)c2)c1 (stereo not shown) | enzyme activity | inhibitor | radiometric | 1 µM | remaining activity | 100% |
| COc1cc(Cl)c(C(=O)N[C@@H](CN[C@H]2CC[C@@H](N)CC2)Cc2ccc(C#N)cc2)cc1-c1ccc(CN[C@H](C)c2ccc(C)cc2)o1 | enzyme activity | inhibitor |  | 1 µM | remaining activity | 96% |
| CN(C)CC#Cc1ccc(OCCCc2sc(N3CCc4cccc(C(=O)Nc5nc6ccccc6s5)c4C3)nc2C(=O)O)c(F)c1 | cell-free assay |  | competition with immobilised ligand | 1 µM | remaining binding | 100% |
| Nc1ncnc2occ(-c3ccc(NC(=O)Nc4cc(C(F)(F)F)ccc4F)cc3)c12 | cell-free assay |  |  | 20 µM | remaining signal | 93% |
| CN1CC(Oc2cnc(C#N)cc2-c2ccn3nc(NC(=O)C4CC4)cc3c2)C1 | enzyme activity | inhibitor |  | 1 µM | inhibition | -6% |
| Cc1ccc(C(=O)NCc2ccsc2)cc1C#Cc1cn(C(C)C)c2ncnc(N)c12 | enzyme activity | inhibitor |  | 1 µM | activity vs control | 86% |
| CS(=O)(=O)Nc1cccc(-c2csc(NC(=O)CSc3nc4nccnc4c(=O)n3CCc3ccccc3)n2)c1 | enzyme activity | inhibitor |  | 10 µM | inhibition | 16% |
| Cc1ccc(C(=O)Nc2ccc(CN3CCN(C)CC3)c(C(F)(F)F)c2)cc1C#Cc1cnc2cccnn12 | cell-free assay |  |  | 23.5 nM | remaining signal | 85% |
